Source: the EternaBench riboswitch data

System: MS2 coat protein
Assay: apparent Kd, MS2 coat protein; higher = weaker binding; RNA-MaP array; FMN 200 µM where present
Summary of the method: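 The titrant was SNAP-549-labelled MS2 coat protein, run from 0.7 or 1.5 nM in doubling steps to 3 µM. It was applied to designs transcribed by stalled E. coli RNA polymerase on Illumina sequencing-chip clusters, without ligand first and then with constant ligand, in 100 mM Tris-HCl pH 7.5, 80 mM KCl, 4 mM MgCl2, BSA, DTT, yeast tRNA and Tween-20. The apparent Kd is the median of filtered per-cluster binding-curve fits, with green signal normalised to red-channel RNA signal and control-cluster median Fmax.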

[1] = designed as: ON switch for flavin mononucleotide, no ligand
[2] = ligand present: flavin mononucleotide, designed as: ON switch for flavin mononucleotide
[3] = designed as: OFF switch for flavin mononucleotide, no ligand
[4] = ligand present: flavin mononucleotide, designed as: OFF switch for flavin mononucleotide

Sequence	apparent Kd [1] [µM]	apparent Kd [2] [µM]	apparent Kd [3] [µM]	apparent Kd [4] [µM]
UGGAUCAUGGGAGGAUAUCCUCAAGAGACAUGAGGAUCACCCAUGUAUUAUAUGCCUCAUGGCAUGGAGAAGGCCCAUGAUCCU	0.176	0.161	–	–
UGGGUAAAUGUAGGAUAUCUAUAUUAAUAAUAUGGAGAAGGACAUGAGGAUCACCCAUGUACAGGGAAUUACCCAUUUCCUCUC	–	–	0.275	0.556
UGUUGUAUUACAGGAUAUCUAGUAUUUUUAUUUAGAGAAGGGUAUUCACAUGAGGAUCACCCAUGUAUAUACGAGGAAGUUGUG	0.0343	0.0388	–	–
UUACUAUUGGAGAAGGGUCGAUCAUAUAGAAUGACAGGAUAUCCAACAUGAGGAUCACCCAUGUUUCACCCAUAUGAGGAUCAC	–	–	0.102	0.031
UUACUCAUGUAAGGAUAUGCAGCCGAUACGGCUGCAGAAGGUACUAAAAUACAUGAGGAUCACCCAUGUCUUUUUAAUUUAGAC	0.14	0.0737	–	–
AAGAAACAUGAGGAUCACCCAUGUAAAUAAAUCUCAGGAUAUCGUACAUGGAAGAUCUAACGAGAAGGGAGAAGAA	0.137	0.14	–	–
UAUAAUUAGUAGAAGGACGGUGAGUAAGAGGUCGUAGGAUAUACAACUGACAUGAGGAUCACCCAUGUGUGUAUGUUGGGAAGG	–	–	0.0111	0.0099
UAUGGUUAAGUCAGGAUAUACGUGCAGAUAUCUGAGUAGAAGGGACAUGAGGAUCACCCAUGUAUGGUAGUGUU	–	–	0.0799	0.132
AAAAAAAAAAGACAGGAUAUCCAAAAAAAAACAUGAGGAUCACCCAUGUAAAAAAAAAAAAAGUGGGAGAAGGGUCAAAAAAAAAA	0.0577	0.0232	–	–
UGUGCUGAAGGAUAUGCGUAAUGGCCGUGAGGCCUAGAUCUACAUGAGGAUCACCCAUGUAGAAGGUCAGUACU	–	–	0.0174	0.0189
UUUGUUUAUGUGAGGAUAUACUGUUUGUUUUGUUUGUAGAAGGUACAUGAGGAUCACCCAUGUUUUGUUUUUUU	–	–	0.0228	0.0205
AAGAAGUGAGGAUAUACGCGAACAAAAAAAAAAAAGAAAGCGUAGAAGGCACAUGAGGAUCACCCAUGUCCAAA	–	–	0.0272	0.0363
ACGUAUCAUGUAGGAUAUGACCCAGGAAACUGGUCAGAAGGACAUGAGGAUCACCCAUGUAGAGUAUGUUAGGAUGACGUAUGC	–	–	0.138	0.188
AGGUAAGAGUUAAUUGUGACGGUGAGAAGGCAAUAGGUUGUGAUUAACAUGAGGAUCACCCAUGUUGAGGAUAUCACCACCUAC	–	–	0.0143	0.0808
CGAAACUACGAGAAGGACAUGUGGUCCUUCAGUUACAUGAGGAUCACCCAUGUAGGAUAUCGUAGUUUCAGGAUCGUGAGAUCC	–	–	0.0587	0.0166
AUGGAUAUCACAGGAUAUGCUAUGGAUACCAUAGCAGAAGGGUGAUCCAUCCUAUGUGAACACAUGAGGAUCACCCAUGUGUCC	0.0984	0.0179	–	–
ACAUACAUUCGAGGAUAUCGGUGAGAAAUUUUACGAGAAGGCGAUUCAUGAUUUAUUAUUUUGGACAUGAGGAUCACCCAUGUA	0.0835	0.0341	–	–
ACUUUACGAGGAUAUACUGUCGGGCCUCGGGCAUACAUACGACAUGAGGAUCACCCAUGUAGAAGGCGUUUACU	–	–	0.0336	0.0611
UUAUUAAAUGUAGGAUAUGCAUAUUAUUAUUAUGCAGAAGGACAUGAGGAUCACCCAUGUAUAUUAUUAUUAUUUAUUAUAUAU	–	–	0.0448	0.0656
UCUUAAUUGAUCCUAUUUACCAACAUGAGGAUCACCCAUGUGCAGGAUAUGCUAAAGAUAGAUAAGCAGAAGGGCAUUUACCGC	–	–	0.213	0.484
GUCGGGAUUACAUGAGGAUCACCCAUGUCAGAACGGGCAGUCAGAAGGUGCCAUUAGGGAGAGGGUAAGGAUAUGAUUUUUGGC	0.0113	0.00992	–	–
GUAGUGCUCAUAGGAUAUCGGGAACGACUUAGACAGGUCGUACAUGAGGAUCACCCAUGUAAAGUCGAGAAGGGUGAUCACGCC	0.592	0.16	–	–
CCCUGUGGAGGAUAUUGCAAAGGUGACAUGAGGAUCACCCAUGUUGGACGUUAAGCACUGCAAGAAGGCCGGUUGA	–	–	0.05	0.0245
